Measured values gathered from unrelated publications.
Observed: cell growth or viability

N.N.[Cl][Pt][Cl] — inhibition (HepG2; MTT; 20 µM): 88.5%
O=c1ccc2ccc3occc3c2o1 — IC50 (HepG2; WST-1; 48 h): 13800 nM
N[C@@H](Cc1ccc(N(CCCl)CCCl)cc1)C(=O)O — IC50 (HepG2; CCK-8; 48 h): 36500 nM
N.N.O=C([O-])C1(C(=O)[O-])CCC1.[Pt+2] — IC50 (PNT2; MTT; 96 h): 27000 nM
CC1=C(O)C(=O)C=C2C1=CC=C1[C@@]2(C)CC[C@@]2(C)[C@@H]3C[C@](C)(C(=O)O)CC[C@]3(C)CC[C@]12C — inhibition (Huh-7; MTT; 20 µM): 77.3%
CC[C@@]1(OC(=O)[C@@H](N)CCSC)C(=O)OCc2c1cc1n(c2=O)Cc2cc3cc4c(cc3nc2-1)OCO4 — IC50 (HepG2; MTT): 113 nM
CCOC(=O)C1=C(N)N(c2ccc(C(=O)OCC)cc2)C(O)=C(C#N)C12C(=O)Nc1ccccc12 (stereo not shown) — viability (HepG2; MTT; 12.5 µM; 24 h): 33.9%
CC[C@H](C)[C@H](N)C(=O)O[C@]1(CC)C(=O)OCc2c1cc1n(c2=O)Cc2cc3cc4c(cc3nc2-1)OCO4 — IC50 (HepG2; MTT): 98 nM
N.N.[Cl][Pt][Cl] — EC50 (A-431; SRB): 1800 nM
CC[C@@]1(OC(=O)[C@@H](N)CCCCN)C(=O)OCc2c1cc1n(c2=O)Cc2cc3cc4c(cc3nc2-1)OCO4 — IC50 (HepG2; MTT): 35 nM
N.N.[Cl][Pt][Cl] — IC50 (HEK-293T; XTT; 24 h): 64400 nM
CC[C@@]1(OC(=O)[C@@H](N)C(C)C)C(=O)OCc2c1cc1n(c2=O)Cc2cc3cc4c(cc3nc2-1)OCO4 — IC50 (HepG2; MTT): 87 nM
CCCc1cc(=O)n2nc(NCc3c(F)cc(Cl)cc3F)c(C#N)c2[nH]1 — IC50 (HCC33; ATP luminescence; 72 h): > 50000 nM
